From ChEMBL document CHEMBL1147883, “Design, synthesis, and biological evaluation of substituted-N-(thieno[2,3-b]pyridin-3-yl)-guanidines, N-(1H-pyrrolo[2,3-b]pyridin-3-yl)-guanidines, and N-(1H-indol-3-yl)-guanidines” (2007) come the findings set out here.

Holding throughout (format): functional, Rattus norvegicus
Assay [1] is described as follows: Insulinotropic activity in RIN5F cells assessed as stimulation of glucose-dependent insulin secretion per microgram of protein at 10 uM. In a few lines:
(§1)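 Seeded at 0.2×10^6 cells/well, grown overnight to 80% confluence. PBS wash, then 40 min preincubation in Krebs-Ringer Hepes buffer (1.1 mM glucose, 0.5% BSA, pH 7.4). Supernatant insulin measured by rat insulin ELISA and normalized to total protein (pg/µg/h). n = 3, mean ± SD.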

The nature of assay [2]: Insulinotropic activity in RIN5F cells assessed as stimulation of glucose-dependent insulin secretion per ug of protein at 0.1 uM. In a few lines: as §1
Assay [3] is described as follows: Insulinotropic activity in RIN5F cells assessed as stimulation of glucose-dependent insulin secretion per ug of protein at 1 uM. The method in brief:
as §1

As for `CCc1[nH]c2ccc(Cl)cc2c1NC(=N)N`, the Activity in assay [1] was 35.2 pg/h; in assay [2] it was 15.8 pg/h; in assay [3] it was 19.5 pg/h.

As to `N=C(N)Nc1c(Cc2ccccc2)[nH]c2ccccc12`, the Activity stood at 15.1 pg/h in assay [1], 11.1 pg/h in assay [2] and 13.1 pg/h in assay [3].

Take `N=C(N)Nc1c(-c2ccccc2)[nH]c2ncccc12`: the Activity in assay [1] came to 28.5 pg/h; in assay [2], 11.5 pg/h; in assay [3], 15.5 pg/h.

Turning to `CCc1[nH]c2ncc(Cl)cc2c1NC(=N)N`, the Activity in assay [1] is 33.1 pg/h; in assay [2], 15.1 pg/h; in assay [3], 18.1 pg/h.

On to `N=C(N)Nc1c(-c2ccccc2)[nH]c2ncc(Cl)cc12`, for which the values for the Activity in assay [1], in assay [2] and in assay [3] were 33.1 pg/h, 15.2 pg/h and 18.1 pg/h, respectively.

As to `N=C(N)Nc1c(C2CCCCC2)[nH]c2ncc(Cl)cc12`, the Activity turned out to be 15.1 pg/h in assay [1], 10.8 pg/h in assay [2] and 13.1 pg/h in assay [3].

Take `N=C(N)Nc1c(Cc2ccccc2)[nH]c2ncc(Cl)cc12`: the results for the Activity in assay [1], in assay [2] and in assay [3] were 15 pg/h, 10.9 pg/h and 12.9 pg/h, respectively.

`CCc1sc2ncccc2c1NC(=N)N`: the Activity was 14.6 pg/h in assay [1], 10.6 pg/h in assay [2] and 12.6 pg/h in assay [3].

Consider `CCc1sc2ncc(Cl)cc2c1NC(=N)N`, for which the results for the Activity in assay [1], in assay [2] and in assay [3] were 31.5 pg/h, 14.8 pg/h and 17.8 pg/h, respectively.

As to `N=C(N)Nc1c(Cc2ccccc2)sc2ncc(Cl)cc12`, the results for the Activity in assay [1], in assay [2] and in assay [3] were 14.5 pg/h, 10.6 pg/h and 12.6 pg/h, respectively.

`N=C(N)Nc1c[nH]c2ncccc12`: the Activity was 14.5 pg/h in assay [1], 10.5 pg/h in assay [2] and 12.5 pg/h in assay [3].

Consider `N=C(N)Nc1csc2ncc(Cl)cc12`, for which the Activity was found to be 14.2 pg/h in assay [1], 10.2 pg/h in assay [2] and 12.2 pg/h in assay [3].

In the case of `Cc1[nH]c2ncc(Cl)cc2c1NC(=N)N`, the Activity is 35.1 pg/h in assay [1], 15.5 pg/h in assay [2] and 19.1 pg/h in assay [3].

For the compound `Cc1sc2ncccc2c1NC(=N)N`, the values for the Activity in assay [1], in assay [2] and in assay [3] were 29.1 pg/h, 11.1 pg/h and 15.1 pg/h, respectively.

Turning to `Cc1[nH]c2ccc(Cl)cc2c1C1=NCCN1`, the Activity in assay [1] was determined as 36.4 pg/h; in assay [2] it was 16.4 pg/h; in assay [3], 20.6 pg/h.

For the compound `Cc1[nH]c2ccc(Cl)cc2c1NC(=N)N`, the Activity turned out to be 36 pg/h in assay [1], 16.1 pg/h in assay [2] and 20.1 pg/h in assay [3].

On to `N=C(N)Nc1c(-c2ccccc2)[nH]c2ccccc12`, for which the Activity stood at 29.1 pg/h in assay [1], 12.1 pg/h in assay [2] and 16.1 pg/h in assay [3].

`N=C(N)Nc1c(C2CCCCC2)[nH]c2ccccc12`: the Activity came out at 15.1 pg/h in assay [1], 10.9 pg/h in assay [2] and 13.1 pg/h in assay [3].

Take `N=C(N)Nc1c(C2CCCCC2)[nH]c2ccc(Cl)cc12`: the Activity in assay [1] is 15.9 pg/h; in assay [2] it was 11.2 pg/h; in assay [3], 13.2 pg/h.

For `N=C(N)Nc1c(Cc2ccccc2)[nH]c2ccc(Cl)cc12`, the Activity in assay [1] amounted to 15.4 pg/h; in assay [2], 11.2 pg/h; in assay [3] it was 13.2 pg/h.

In the case of `N=C(N)Nc1c[nH]c2ccc(Cl)cc12`, the Activity in assay [1] is 15.5 pg/h; in assay [2], 11.1 pg/h; in assay [3] it was 13.2 pg/h.

Turning to `CCc1[nH]c2ccccc2c1NC(=N)N`, the Activity in assay [1] is 16.1 pg/h; in assay [2], 11.1 pg/h; in assay [3], 13.4 pg/h.

As for `N=C(N)Nc1c(-c2ccccc2)[nH]c2ccc(Cl)cc12`, the results for the Activity in assay [1], in assay [2] and in assay [3] were 35.5 pg/h, 15.9 pg/h and 19.5 pg/h, respectively.

`N=C(N)Nc1c[nH]c2ccccc12`: the figures for the Activity in assay [1], in assay [2] and in assay [3] were 15 pg/h, 10.9 pg/h and 13 pg/h, respectively.

Turning to `Cc1sc2ncc(Cl)cc2c1NC(=N)N`, the Activity in assay [1] turned out to be 32.1 pg/h; in assay [2], 15.1 pg/h; in assay [3], 18.1 pg/h.

Consider `N=C(N)Nc1c(Cc2ccccc2)[nH]c2ncccc12`, for which the figures for the Activity in assay [1], in assay [2] and in assay [3] were 14.9 pg/h, 10.9 pg/h and 12.6 pg/h, respectively.

On to `N=C(N)Nc1c(-c2ccccc2)sc2ncccc12`, for which the Activity turned out to be 27.9 pg/h in assay [1], 11.1 pg/h in assay [2] and 15.1 pg/h in assay [3].

For `N=C(N)Nc1c(C2CCCCC2)sc2ncccc12`, the results for the Activity in assay [1], in assay [2] and in assay [3] were 14.1 pg/h, 10.1 pg/h and 12.1 pg/h, respectively.

For `N=C(N)Nc1c(C2CCCCC2)sc2ncc(Cl)cc12`, the Activity in assay [1] was found to be 14.5 pg/h; in assay [2] it was 10.5 pg/h; in assay [3], 12.5 pg/h.

For `N=C(N)Nc1c(Cc2ccccc2)sc2ncccc12`, the figures for the Activity in assay [1], in assay [2] and in assay [3] were 14.5 pg/h, 10.5 pg/h and 12.5 pg/h, respectively.

In the case of `Cc1[nH]c2ncccc2c1NC(=N)N`, the Activity in assay [1] is 29.5 pg/h; in assay [2], 11.5 pg/h; in assay [3], 15.5 pg/h.

As to `Cc1[nH]c2ccccc2c1NC(=N)N`, the results for the Activity in assay [1], in assay [2] and in assay [3] were 30.1 pg/h, 12.1 pg/h and 16.1 pg/h, respectively.

As for `N=C(N)Nc1csc2ncccc12`, the figures for the Activity in assay [1], in assay [2] and in assay [3] were 14.1 pg/h, 10.1 pg/h and 12.1 pg/h, respectively.

On to `N=C(N)Nc1c(C2CCCCC2)[nH]c2ncccc12`, for which the Activity in assay [1] worked out at 14.5 pg/h; in assay [2], 10.2 pg/h; in assay [3] it was 12.5 pg/h.

Turning to `CCc1[nH]c2ncccc2c1NC(=N)N`, the figures for the Activity in assay [1], in assay [2] and in assay [3] were 15 pg/h, 10.8 pg/h and 13 pg/h, respectively.

Consider `N=C(N)Nc1c[nH]c2ncc(Cl)cc12`, for which the results for the Activity in assay [1], in assay [2] and in assay [3] were 14.6 pg/h, 10.5 pg/h and 12.5 pg/h, respectively.

For the compound `N=C(N)Nc1c(-c2ccccc2)sc2ncc(Cl)cc12`, the Activity is 31.6 pg/h in assay [1], 14.9 pg/h in assay [2] and 17.8 pg/h in assay [3].

Consider `CCCCNC(=O)NS(=O)(=O)c1ccc(C)cc1` [TOLBUTAMIDE], for which the Activity in assay [2] came out at 19.9 pg/h; in assay [3], 27.1 pg/h.
